Measurements: ChEMBL document CHEMBL3286182, “4-aminoquinolone piperidine amides: noncovalent inhibitors of DprE1 with long residence time and potent antimycobacterial activity” (J Med Chem, 2014)
≈ marks a conversion by molar mass, not a printed value. Calls of active or inactive are those of the source. The calls are words filed in the database; no cut-off is given here.

How the values were obtained:
[1] = system: Mycobacterium tuberculosis; experiment: Antimycobacterial activity against Mycobacterium tuberculosis over expressing TopA after 5 days by standard microdilution method; type: functional; conditions: 120 h
[2] = system: Mycobacterium tuberculosis; experiment: Antimycobacterial activity against Mycobacterium tuberculosis over expressing PimA after 5 days by standard microdilution method; type: functional; conditions: 120 h
[3] = system: Mycobacterium tuberculosis; experiment: Antimycobacterial activity against Mycobacterium tuberculosis H37Rv after 5 days by standard microdilution method; type: functional; conditions: 120 h
[4] = system: Mycobacterium tuberculosis; experiment: Antimycobacterial activity against Mycobacterium tuberculosis over expressing DprE1 after 5 days by standard microdilution method; type: functional; conditions: 120 h
[5] = system: Mycobacterium tuberculosis; experiment: Antimycobacterial activity against Mycobacterium tuberculosis over expressing InhA after 5 days by standard microdilution method; type: functional; conditions: 120 h
Pseudomonas aeruginosa [6] = experiment: Antimicrobial activity against Pseudomonas aeruginosa ARC546 at 100 uM; type: functional, organism-based
In short: (§1)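 Nonmycobacterial panel of Candida albicans, Gram-negative and Gram-positive pathogens.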

Haemophilus influenzae [7] = experiment: Antimicrobial activity against Haemophilus influenzae ARC158 at 100 uM; type: functional, organism-based; in short: as §1
[8] = Inhibition of Mycobacterium smegmatis recombinant DprE1 using farnesylphosphoryl-beta-D-ribofuranose as substrate assessed as conversion of amplex red to resorufin after 30 mins; parameters: species or system Mycolicibacterium smegmatis
In short: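 Msm DprE1 (thioredoxin-6His fusion of Msm Rv3790) at 75 nM, preincubated 30 min with 10 μM FAD. Buffer: 50 mM glycylglycine pH 8.5, 200 mM potassium glutamate, 0.002% Brij-35, 2% DMSO, 25 °C. Started with 300 μM farnesylphosphoryl-β-D-ribofuranose, 0.01 mg/mL HRP and 50 μM Amplex Red.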

[9] = system: Mycobacterium tuberculosis; experiment: Antimycobacterial activity against Mycobacterium tuberculosis H37Rv under hypoxic condition after 6 days by resazurin assay; type: functional
Escherichia coli [10] = experiment: Antimicrobial activity against Escherichia coli ARC524 at 100 uM; type: functional, organism-based; in short: as §1
Staphylococcus aureus = experiment: Antimicrobial activity against Staphylococcus aureus ARC517 at 100 uM; type: functional, organism-based; in short: as §1
Klebsiella pneumoniae = experiment: Antimicrobial activity against Klebsiella pneumoniae ARC1865 at 100 uM; type: functional, organism-based; in short: as §1
[11] = system: Mycolicibacterium smegmatis; experiment: Antimicrobial activity against Mycobacterium smegmatis mc2155 at 100 uM; type: functional, organism-based; conditions: str. MC2 155
Escherichia coli [12] = experiment: Antimicrobial activity against Escherichia coli ARC523 at 100 uM; type: functional, organism-based; in short: as §1
Streptococcus pneumoniae = experiment: Antimicrobial activity against Streptococcus pneumoniae ARC548 at 100 uM; type: functional, organism-based; in short: as §1
[13] = system: Mycolicibacterium smegmatis; experiment: Antimicrobial activity against Mycobacterium smegmatis ATCC 607 at 100 uM; type: functional, organism-based
Candida albicans = experiment: Antimicrobial activity against Candida albicans ARC527 at 100 uM; type: functional, organism-based; in short: as §1
Pseudomonas aeruginosa [14] = experiment: Antimicrobial activity against Pseudomonas aeruginosa ARC545 at 100 uM; type: functional, organism-based; in short: as §1
Haemophilus influenzae [15] = experiment: Antimicrobial activity against Haemophilus influenzae ARC446 at 100 uM; type: functional, organism-based; in short: as §1
[16] = Inhibition of Mycobacterium smegmatis DprE1 Y321H mutant using farnesylphosphoryl-beta-D-ribofuranose as substrate assessed as conversion of amplex red to resorufin after 30 mins; parameters: species or system Mycolicibacterium smegmatis
In short: (§2)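 Recombinant M. smegmatis DprE1 (thioredoxin-6His fusion), wild type or Y321H, 75 nM. Enzyme was preincubated 30 min in FAD assay mix: 50 mM glycylglycine pH 8.5, 200 mM potassium glutamate, 10 μM FAD, 0.002% Brij-35, 2% DMSO. Reaction was started with 300 μM farnesylphosphoryl-β-D-ribofuranose, 0.01 mg/mL HRP and 50 μM amplex red at 25 °C.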

[17] = system: Mycolicibacterium smegmatis; experiment: Ratio of IC50 for Mycobacterium smegmatis DprE1 Y321H mutant to IC50 for Mycobacterium smegmatis recombinant wild type DprE1; in short: as §2

| Structure (SMILES) | MIC [3] | MIC [4] | Activity (Pseudomonas aeruginosa [6]) | Activity (Haemophilus influenzae [7]) | IC50 [8] | Activity [9] | Activity (Escherichia coli [10]) | Activity (Staphylococcus aureus) | Activity (Klebsiella pneumoniae) | Activity [11] | Activity (Escherichia coli [12]) | Activity (Streptococcus pneumoniae) | Activity [13] | Activity (Candida albicans) | Activity (Pseudomonas aeruginosa [14]) | Activity (Haemophilus influenzae [15]) | other results |
| --- | --- | --- | --- | --- | --- | --- | --- | --- | --- | --- | --- | --- | --- | --- | --- | --- | --- |
| NNC(=O)c1ccncc1 [ISONIAZID] | 0.45 µM (≈ 0.0617 µg/mL) | 0.22 µM (≈ 0.0302 µg/mL) | – | – | – | – | – | – | – | – | – | – | – | – | – | – | MIC [1]: 0.45 µM (≈ 0.0617 µg/mL); MIC [2]: 0.22 µM (≈ 0.0302 µg/mL); MIC [5]: > 7.25 µM |
| COc1c(N2C[C@@H]3CCCN[C@@H]3C2)c(F)cc2c(=O)c(C(=O)O)cn(C3CC3)c12 [MOXIFLOXACIN] | – | 0.08 µM (≈ 0.0321 µg/mL) | – | – | – | – | – | – | – | – | – | – | – | – | – | – | MIC [1]: 0.31 µM (≈ 0.124 µg/mL); MIC [5]: 0.16 µM (≈ 0.0642 µg/mL) |
| Cn1ncc(C(=O)N2CCC(Nc3cc(=O)[nH]c4c(F)cccc34)CC2)c1Cl | 3.1 µM (≈ 1.25 µg/mL) | – | inactive | inactive | 0.011 µM | inactive | inactive | inactive | inactive | inactive | inactive | inactive | inactive | inactive | inactive | inactive | – |
| CCn1c(=O)cc(NC2CCN(C(=O)c3cnn(C)c3Cl)CC2)c2ccccc21 | > 100 µM | – | inactive | inactive | > 100 µM | inactive | inactive | inactive | inactive | inactive | inactive | inactive | inactive | inactive | inactive | inactive | – |
| CCn1ncc(C(=O)N2CCC(Nc3cc(=O)[nH]c4ccc(F)cc34)CC2)c1Cl | 12.5 µM (≈ 5.22 µg/mL) | – | inactive | inactive | 0.045 µM | inactive | inactive | inactive | inactive | inactive | inactive | inactive | inactive | inactive | inactive | inactive | – |
| C[C@H]1C[C@H](Nc2cc(=O)[nH]c3cc(F)c(F)cc23)CCN1C(=O)c1cnn(C)c1Cl | 0.39 µM (≈ 0.17 µg/mL) | 12.5 µM (≈ 5.45 µg/mL) | – | – | 0.021 µM | inactive | – | – | – | – | – | – | – | – | – | – | IC50 [16]: 1.03 µM; fold change (FC) [17]: 47 |
| Cc1onc(C(=O)N2CCC(Nc3cc(=O)[nH]c4cc(F)c(F)cc34)CC2)c1C | 0.2 µM (≈ 0.0805 µg/mL) | – | inactive | inactive | 0.018 µM | inactive | inactive | inactive | inactive | inactive | inactive | inactive | inactive | inactive | inactive | inactive | – |
